From ChEMBL document CHEMBL1135913, “Structure-based design, synthesis, and biological evaluation of irreversible human rhinovirus 3C protease inhibitors. 6. Structure-activity studies of orally bioavailable, 2-pyridone-containing peptidomimetics” (J Med Chem, 2002)

How the values were obtained:
[1] = target: T1, Human rhinovirus A protease (Human rhinovirus sp.) (UniProt Q4U254); test: (§1) cytotoxicity against HRV Protease 3CP (serotype 14); type: functional
T1 sequence (whole entry): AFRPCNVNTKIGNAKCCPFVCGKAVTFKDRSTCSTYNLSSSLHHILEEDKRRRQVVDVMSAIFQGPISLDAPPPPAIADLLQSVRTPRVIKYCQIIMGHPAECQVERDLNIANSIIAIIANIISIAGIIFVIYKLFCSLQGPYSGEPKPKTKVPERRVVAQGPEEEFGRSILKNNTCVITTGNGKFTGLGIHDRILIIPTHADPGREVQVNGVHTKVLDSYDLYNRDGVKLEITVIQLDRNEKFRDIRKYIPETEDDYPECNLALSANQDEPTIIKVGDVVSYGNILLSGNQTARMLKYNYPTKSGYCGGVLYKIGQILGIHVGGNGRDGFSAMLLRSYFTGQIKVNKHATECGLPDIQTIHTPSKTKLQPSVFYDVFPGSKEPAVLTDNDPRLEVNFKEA

[2] = target: T1, Human rhinovirus A protease (Human rhinovirus sp.); test: Inhibitory activity against Human Rhinovirus Protease 3C (serotype 14); settings: Rhinovirus B
[3] = target: T2, Human rhinovirus A protease (Human rhinovirus sp., UniProt Q4U254); test: Inhibition of HRV Protease 3CP (serotype 14).; set-up: species or system Rhinovirus B
T2 sequence (Q4U254 whole entry): T1 sequence (whole entry)

[4] = target: T1, Human rhinovirus A protease (Human rhinovirus sp.); test: as §1
[5] = target: T1, Human rhinovirus A protease (Human rhinovirus sp.); test: cytotoxicity against HRV Protease 3CP (serotype 14),; type: functional
[6] = target: T1, Human rhinovirus A protease (Human rhinovirus sp.); test: cytotoxicity against HRV Protease 3CP (serotype 10),; type: functional
[7] = target: T1, Human rhinovirus A protease (Human rhinovirus sp.); test: cytotoxicity against HRV Protease 3CP (serotype 1A),; type: functional
[8] = target: T1, Human rhinovirus A protease (Human rhinovirus sp.); test: cytotoxicity against HRV Protease 3CP (serotype 10); type: functional
[9] = Half life upon exposure to human plasma; type: ADME, cell-free
Procedure, shortened: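 Pooled heparinized human plasma from 10 donors (stored at -70 °C), or 100 mM potassium phosphate buffer pH 7.4, n = 3 each. Compound added from fresh 5 mM acetonitrile stock to 25 μM final. Incubated at 37 °C for 1–3 h with regular sampling, acetonitrile precipitation, HPLC-UV at 212 nm. Half-life from linear regression of mean concentration–time data.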

[10] = target: T1, Human rhinovirus A protease (Human rhinovirus sp.); test: cytotoxicity against HRV Protease 3CP (serotype 1A); type: functional
[11] = Loss of compound (%metabolized) after 30 min exposure to human liver microsomes; type: ADME, Microsome; settings: read-out: Metabolism
Procedure, shortened: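 Pooled human liver microsomes (1 mg/mL, 6–8 livers) with 2 mM NADPH in 100 mM potassium phosphate pH 7.4 were preincubated 1 min at 37 °C. Compound was added at 25 μM and incubated 30 min, then quenched with acetonitrile. Loss was measured against time-zero controls by reversed-phase HPLC with UV at 215 nm.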

Compound	K obs / 1 [2] [M⁻¹ s⁻¹]	EC50 [3] [nM]	CC50 [4] [nM]	also measured
CCOC(=O)/C=C/[C@H](C[C@@H]1CCNC1=O)NC(=O)[C@H](Cc1ccccc1)n1cccc(NC(=O)OCc2ccccc2)c1=O	380000			CC50 [1]: > 1000 nM
CCOC(=O)/C=C/[C@H](CCC(N)=O)NC(=O)[C@H](Cc1ccccc1)n1cccc(NC(=O)c2cc(C)on2)c1=O	329000	16	> 10000	
CCOC(=O)/C=C/[C@H](CCC(N)=O)NC(=O)[C@H](Cc1ccc(F)cc1)n1cccc(NC(=O)OCc2ccccc2)c1=O	81400	14		CC50 [5]: > 320000 nM; CC50 [6]: > 10000 nM; CC50 [7]: > 10000 nM
CCOC(=O)/C=C/[C@H](CCC(N)=O)NC(=O)Cn1cccc(NC(=O)OCc2ccccc2)c1=O		> 10000	> 10000	
CCOC(=O)/C=C/[C@H](C[C@@H]1CCNC1=O)NC(=O)[C@H](Cc1ccc(F)c(F)c1)n1cccc(NC(=O)c2cc(C)on2)c1=O	1.8e+06	1		CC50 [8]: > 10000 nM; CC50 [1]: > 10000 nM; half-life [9]: 1.4 h; CC50 [10]: > 10000 nM; metabolised at 0.5 h [11]: 80%
CCOC(=O)/C=C/[C@H](CCC(N)=O)NC(=O)[C@H](Cc1ccccc1)n1cccc(NC(=O)C2SCCS2)c1=O	114000	104		CC50 [8]: > 10000 nM; CC50 [1]: > 10000 nM; CC50 [10]: > 10000 nM
CCOC(=O)/C=C/[C@H](C[C@H]1CCNC1=O)NC(=O)[C@H](Cc1ccccc1)n1cccc(NC(=O)OCc2ccccc2)c1=O	6340	469	> 10000	
CCOC(=O)c1ccc(OCCC2CCN(c3ccc(C)nn3)CC2)cc1 [PIRODAVIR]		44	> 10000	
CCOC(=O)/C=C/[C@H](CCC(N)=O)NC(=O)[C@H](CC1CCCCC1)n1cccc(NC(=O)OCc2ccccc2)c1=O	6500	178	> 10000	
CCOC(=O)/C=C/[C@H](CCC(N)=O)NC(=O)[C@H](Cc1ccccc1)n1ccc(C)c(NC(=O)c2cc(C)on2)c1=O	116000			
CCOC(=O)/C=C/[C@H](CCC(N)=O)NC(=O)[C@H](Cc1ccccc1)n1cccc(NC(=O)C2CCCC2)c1=O	37400	34	> 10000	
